DENV2 CPE = DENV2-induced cell death inhibition. DENV2-infected cells, cytopathic effect rescue, plate reader. CPE inhibition, % at 9.99 µM. hit rate 1.7% among 350,000; in the data active = CPE inhibition above about 20%, passing the limit was not always enough; inconclusive = no clear call, values can overlap the other calls; tested in BHK-21 cells
S100A4 inh HTS = inhibitors of human S100A4 binding to myosin IIA peptide | P26447 | inhibition, % at 10.7 µM | hit rate 0.14% among 360,000 | S100A4/TAMRA-MyoIIA peptide fluorescence polarization | AID 652163;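 active = mean inhibition of at least 70% across replicates, with every replicate also reaching that level; inconclusive = mean inhibition reaches 70% but some replicates fall short; inactive = mean inhibition below 70%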
Target sequence (P26447 whole entry, looked up): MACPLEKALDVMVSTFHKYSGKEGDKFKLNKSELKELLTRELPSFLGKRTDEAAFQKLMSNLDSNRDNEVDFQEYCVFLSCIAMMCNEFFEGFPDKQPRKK
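Material: human S100A4 monomer with TAMRA-labelled myosin IIA peptide; buffer or medium: HEPES pH 7.2 with CaCl2, KCl, NaCl, DTT, Triton; compound dosing: one concentration per compound; schedule: 5 min incubation before reading; benchmarks: neutral control DMSO, positive control TFP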
MLL AF4-AF9 inh = blocks AF4 peptide binding to human AF9; P42568; AlphaScreen, biotin-AF4 peptide binding to FLAG-AF9; inhibition, % at 10 µM; hit rate 0.47% among 350,000;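 active = every replicate reaching a set inhibition limit, whatever the replicate mean, cut at about 25% in these data; inconclusive = mean inhibition reaches that limit but some replicates miss it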
Target sequence (P42568 whole entry, looked up): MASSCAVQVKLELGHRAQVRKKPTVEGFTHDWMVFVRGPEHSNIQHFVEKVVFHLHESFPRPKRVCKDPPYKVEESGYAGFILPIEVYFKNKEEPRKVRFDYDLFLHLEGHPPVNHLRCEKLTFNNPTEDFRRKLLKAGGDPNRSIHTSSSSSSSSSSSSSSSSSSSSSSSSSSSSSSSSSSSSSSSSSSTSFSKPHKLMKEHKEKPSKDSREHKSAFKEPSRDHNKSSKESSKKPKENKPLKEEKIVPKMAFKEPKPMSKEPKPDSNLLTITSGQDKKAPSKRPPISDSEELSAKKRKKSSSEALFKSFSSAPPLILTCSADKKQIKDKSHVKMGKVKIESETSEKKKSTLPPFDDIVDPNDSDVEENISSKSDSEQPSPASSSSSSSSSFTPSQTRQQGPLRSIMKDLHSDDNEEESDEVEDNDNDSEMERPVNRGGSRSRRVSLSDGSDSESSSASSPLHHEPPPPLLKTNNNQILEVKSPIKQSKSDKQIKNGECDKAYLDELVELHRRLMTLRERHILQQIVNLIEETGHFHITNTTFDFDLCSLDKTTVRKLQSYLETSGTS
SIRT5 block = inhibitors of human sirtuin-5 desuccinylase | Q9NXA8 | AID 652115 | inhibition, % at 15 µM | hit rate 1.1% among 330,000 | Purified SirT5, succinyl-peptide AMC, trypsin-coupled fluorescence; in the data active = inhibition above about 15%; inconclusive = no clear call, values can overlap the other calls
CaV13 FRET inh = Disruptors of the CACNA1D IQ motif to Ca2+-dependent inactivation inhibitor domain association, primary screening, Förster resonance energy transfer in intact living …; HEK cells, CFP/YFP FRET ICDI-IQ, plate reader, 10 min; percent FRET-ratio fall versus neutral wells; inhibition, % at 12.3 µM; hit rate 0.098% among 340,000;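 active = mean replicate inhibition of at least 30% and at least 1% of replicates passing that level; inconclusive = only one of the two criteria is met; inactive = neither criterion is met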
Of the large screens only hits and unclear results are named; the others gave an inactive call; ! = a repeat was not active. Shown are actives, neighbours in structure and some others; about 2.7% of the full set was active somewhere.

CCCNC(=O)N(C)C[C@@H]1Oc2cc(-c3cncnc3)ccc2S(=O)(=O)N([C@H](C)CO)C[C@@H]1C	none (no result: CaV13 FRET inh)
CNC[C@@H]1OCCCC[C@H](C)Oc2ccc(NC(=O)Cc3ccccc3)cc2C(=O)N([C@@H](C)CO)C[C@H]1C	DENV2 CPE 44 (no result: CaV13 FRET inh)
O=C(C[C@H]1CC[C@@H]2[C@H](COC[C@H](O)CN2S(=O)(=O)c2ccc(Cl)cc2)O1)N[C@H]1CCN(Cc2ccccc2)C1	none (no result: CaV13 FRET inh)
Cc1noc(C)c1NC(=O)Nc1ccc2c(c1)C(=O)N([C@H](C)CO)C[C@H](C)[C@@H](CN(C)C(=O)NC1CCCCC1)OCCCC[C@H](C)O2	none (no result: CaV13 FRET inh)
CC1CCCCN1C(=O)COC(=O)C1CCN(S(=O)(=O)c2ccc(Cl)c(C(F)(F)F)c2)CC1 (configuration not stated)	DENV2 CPE 27
COCc1cc(C)nc(SCC(=O)Oc2ccc(Cl)cc2)c1C#N	CaV13 FRET inh 47
C[C@@H]1CN([C@@H](C)CO)C(=O)Cc2cc(NS(=O)(=O)c3ccc(F)cc3)ccc2O[C@H]1CN(C)CC1CCCCC1	SIRT5 block 16 (no result: CaV13 FRET inh)
C[C@@H]1CN([C@H](C)CO)C(=O)c2cc(NC(=O)Nc3ccc4c(c3)OCO4)ccc2O[C@@H](C)CCCCO[C@@H]1CN(C)C(=O)CCC(F)(F)F	none (no result: CaV13 FRET inh)
O=C(C[C@H]1CC[C@@H]2[C@H](COC[C@H](O)CN2C(=O)Nc2ccc3c(c2)OCO3)O1)N1CCN(c2ccccc2)CC1	S100A4 inh HTS 123.1 (no result: CaV13 FRET inh)
S=C1N(c2ccccc2)C(c2ccc(Br)cc2)N2CCCN12 (configuration not stated)	DENV2 CPE 42
Cc1ccc(-c2ccc3c(c2)O[C@@H](CN(C)Cc2cccnc2)[C@H](C)CN([C@H](C)CO)S3(=O)=O)cc1	none (no result: CaV13 FRET inh)
O=C(CCN1C(=O)/C(=C/c2cccs2)SC1=S)Nc1ccc(C(=O)O)c(O)c1	SIRT5 block 16
Brc1ccc(-c2noc(CCc3ccccc3)n2)o1	DENV2 CPE 56.2
CN1CCN(C(=O)C2=C[C@@H](c3ccc(C(F)(F)F)cc3)C[C@@H](OCc3ccc(CO)cc3)O2)CC1	DENV2 CPE 78!
CCCCCC(=O)N1C[C@@H](O)[C@H](n2cc(COC(=O)c3ccccc3)nn2)C[C@@H]1c1ccc(C)cc1	DENV2 CPE 74
C[C@H]1C(C(=O)N(C)C2CCCCC2)=Cc2c(n(-c3ccc(F)cc3)c(=O)n2CCCOc2ccccc2)C=C1c1ccccc1	MLL AF4-AF9 inh 83.6 (no result: SIRT5 block)
C[C@H]1CN([C@@H](C)CO)C(=O)Cc2cc(NC(=O)CCCCCC(=O)Nc3ccccc3N)ccc2O[C@H]1CN(C)Cc1ccc(C(F)(F)F)cc1	DENV2 CPE 80 (no result: CaV13 FRET inh)
CC(=O)NC[C@@H]1[C@@H](c2ccc(-c3ccccc3F)cc2)[C@@H](CO)N1CCC(F)(F)F	SIRT5 block 25 (no result: CaV13 FRET inh)
Cc1cc(C)n2c(Nc3ccc4c(c3)OCCO4)c(CC(C)C)nc2n1	DENV2 CPE 46
CCS(=O)(=O)N1CCCCN2[C@H](CO)[C@@H](c3ccc(-c4ccc(C(=O)N(C)C)cc4)cc3)[C@@H]2C1	none (no result: DENV2 CPE, S100A4 inh HTS, MLL AF4-AF9 inh, CaV13 FRET inh)
CCCCCOCC1CC(C/C(C)=N/NC(N)=S)C(=O)O1 (configuration not stated)	none
COc1ccccc1-c1cccc(-c2nc(C(=O)Nc3nccs3)cc3c2[C@@H](CCO)N(C(=O)CC2CC2)C3)c1	S100A4 inh HTS inconclusive, SIRT5 block 16
CCCCN(C(=O)CSc1nnc(-c2ccccc2)o1)c1c(N)n(CCC)c(=O)[nH]c1=O	DENV2 CPE 79
COCC(=O)N1[C@H](CO)[C@H]2c3ccccc3N(C(=O)c3cccc(OC)c3)C[C@H]21	DENV2 CPE 54.9 (no result: CaV13 FRET inh)
O=C1CCCC/C1=C\Nc1ccc(C(=O)O)c(O)c1	SIRT5 block 23
Cc1ccc(OCCC(=O)Nc2ccc(S(=O)(=O)Nc3cc(C)nc(C)n3)cc2)cc1	none
Cc1ccc2c(c1)c1c(n2CC(O)CNC2CCCCC2)CCCC1 (configuration not stated)	MLL AF4-AF9 inh 29.9 (no result: SIRT5 block)
CCS(=O)(=O)Nc1ccc2c(c1)C(=O)N(C)C[C@H](OC)[C@H](C)CN(Cc1ccccn1)[C@@H](C)CO2	none (no result: CaV13 FRET inh)
C[C@@H]1CN([C@H](C)CO)C(=O)CCCn2cc(nn2)CO[C@H]1CN(C)S(=O)(=O)c1ccc(F)cc1	SIRT5 block 23!
COCCCN1C(=O)C(CC(=O)NC(c2ccccc2)c2ccccc2)CC(C(=O)N2CCOCC2)=C1C (configuration not stated)	SIRT5 block 29.4
CCS(=O)(=O)N1CCCCN2[C@@H](CO)[C@@H](c3ccc(C#Cc4ccccc4OC)cc3)[C@@H]2C1	none (no result: CaV13 FRET inh)
CCOC(=O)C1CCN(CC(O)COCc2ccc(Cl)cc2)CC1 (configuration not stated)	none
C[C@@H]1CN([C@H](C)CO)S(=O)(=O)c2ccc(C3=CCCC3)cc2O[C@@H]1CN(C)Cc1ccccc1	none (no result: CaV13 FRET inh)
C[C@H](CO)N1C[C@H](C)[C@H](CN(C)S(=O)(=O)c2ccc(Cl)cc2)OCCCC[C@H](C)Oc2ccc(NS(=O)(=O)c3ccc(F)cc3)cc2C1=O	DENV2 CPE inconclusive, SIRT5 block 23 (no result: CaV13 FRET inh)
CCCNC(=O)Nc1ccc2c(c1)OC[C@H](C)N(C(=O)CC)C[C@H](C)[C@@H](OC)CN(C)C2=O	DENV2 CPE 31 (no result: CaV13 FRET inh)
Clc1cccc(Cl)c1Cn1cnc2c(NCc3ccco3)ncnc21	none
CCCc1c(C(=O)N/N=C/C(C)=C/c2ccccc2)nnn1-c1nonc1N	none
C[C@@H]1CN([C@@H](C)CO)C(=O)c2cc(NC(=O)Nc3ccc(F)cc3)ccc2O[C@@H](C)CCCCO[C@H]1CN(C)Cc1ccccc1	DENV2 CPE 40 (no result: CaV13 FRET inh)
CCCCN(C(=O)c1ccccc1OCc1ccc(F)cc1)c1c(N)n(CC(C)C)c(=O)[nH]c1=O	DENV2 CPE 66
O=C(C[C@H]1CC[C@H]2[C@@H](COC[C@@H](O)CN2C(=O)Nc2cc(Cl)cc(Cl)c2)O1)N1CCCCC1	DENV2 CPE 30.4 (no result: CaV13 FRET inh)
CO[C@H]1CN(C)C(=O)c2ccc(NC(=O)c3cnccn3)cc2OC[C@@H](C)N(CC2CC2)C[C@@H]1C	DENV2 CPE 22 (no result: CaV13 FRET inh)
C[C@H](CO)N1C[C@H](C)[C@H](CN(C)C(=O)Nc2ccccc2)OCCCC[C@H](C)Oc2ccc(NS(=O)(=O)c3cn(C)cn3)cc2C1=O	none (no result: CaV13 FRET inh)
COc1ccccc1NC(=O)N1CCCCN2[C@H](CO)[C@@H](c3ccc(C#CC4CCCC4)cc3)[C@H]2C1	none (no result: CaV13 FRET inh)
CO[C@@H]1CN(C)C(=O)c2cc(NC(=O)C3CCCC3)ccc2OC[C@H](C)N(CCC(F)(F)F)C[C@@H]1C	none (no result: CaV13 FRET inh)
CNC(=O)C[C@@H]1CC[C@H]2[C@@H](COC[C@H](O)CN2C(=O)Nc2cccc(OC)c2)O1	DENV2 CPE 58 (no result: CaV13 FRET inh)
C[C@@H](NC(=O)C[C@H]1C[C@@H]2c3cc(NC(=O)CC4CC4)ccc3O[C@@H]2[C@@H](CO)O1)c1ccccc1	none (no result: CaV13 FRET inh)
C[C@H]1CN([C@@H](C)CO)C(=O)c2cccc(NC(=O)C3CCOCC3)c2O[C@H]1CN(C)C(=O)Nc1ccc2c(c1)OCO2	DENV2 CPE 37.0 (no result: CaV13 FRET inh)
